Data published in article PMC9076386 (RSC Advances, 2019).

Key:
Type in all cases: cell-based
HepG2 cells = test: MTT cytotoxicity assay, HepG2; conditions: Homo sapiens, HepG2, read-out: IC50 HepG2
In short: (§1)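 Human lines were grown in RPMI 1640 with 10% FBS at 37 °C and 5% CO2; MCF-7 medium also had glutamine, HEPES and pyruvate. Log-phase cells were seeded, preincubated for 24 h, then treated for 72 h with DMSO-dissolved test compound at 0, 1.25, 2.5, 5, 10 or 20 μM. MTT (5 mg mL−1 stock) was added for 4 h, formazan was dissolved in DMSO and OD was read at 550 nm.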

SKOV3 cells = test: MTT cytotoxicity assay, SKOV3; conditions: Homo sapiens, SK-OV-3, read-out: IC50 SKOV3
In short: as §1

HeLa cells = test: MTT cytotoxicity assay, HeLa; conditions: Homo sapiens, read-out: IC50 Hela
In short: as §1

## CC(=O)O[C@H]1C(=O)[C@@]2(C)[C@H]([C@H](OC(=O)c3ccccc3)[C@]3(O)C[C@H](OC(=O)[C@H](O)[C@@H](NC(=O)c4ccccc4)c4ccccc4)C(C)=C1C3(C)C)[C@]1(OC(C)=O)CO[C@@H]1C[C@@H]2O [Paclitaxel]
HepG2 cells
  IC50: 1.5 nM
SKOV3 cells
  IC50: 3.8 nM
HeLa cells
  IC50: 3 nM
